Most compounds without a hit are left out; they make up all but 3.6% or so of the library.
BB579 growth dn: reduces growth of yeast BB579 in restrictive medium; inhibition, % at 10 µM; 140,000 compounds, 0.51% hits; S. cerevisiae BB579 growth, OD615, 48 h;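 active = inhibition above a set limit, 3 SD over the mean compound inhibition, cut at about 44% in these data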
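System: Saccharomyces cerevisiae DeaD strain BB579, replicative lifespan model yeast. Buffer or medium: restrictive glucose-based CSMM-D medium. Doses: one dose, 10 µM compound with 0.25% DMSO. Timing: 4 h preincubation and 48 h exposure at 30 °C. Detection: turbidity as optical density at 615 nm. Benchmarks: amphotericin B 10 µg/mL, positive.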
RAM inhibit: yeast RAM network inhibition; S. cerevisiae dse1pr::URA3 reporter, 5-FOA growth OD615, 2 d; analog-sensitive cbk1-as2 kinase mutant strain; inhibition, % at 50 µM; 190,000 compounds, 1.8% hits; AID 868;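 active = inhibition above a set limit, 3 SD over mean compound inhibition, cut at about 8.4% in these data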;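 note: 0% = DMSO-only wells with no growth and 100% = 10 µM 1-NA-PP1 full growth; inhibition rescues growth on 5-FOA so higher OD means more RAM inhibition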
Yeast lifespan up: yeast lifespan extension. 130,000 compounds, 0.68% hits. inhibition of the nicotinamide effect, % at 10 µM. S. cerevisiae growth with nicotinamide, OD615; deaD strain in restrictive glucose medium. AID 775;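 active = inhibition above a set limit, placed 3 SD over the median of all compounds, cut at about 26% in these data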;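 note: 0% = nicotinamide-treated wells and 100% = cells grown without nicotinamide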
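Assay system: engineered S. cerevisiae DeaD replicative-lifespan strain, galactose-grown log-phase cells; Buffer or medium: CSMM-D glucose medium, restrictive; Probe or stimulus: nicotinamide 1.5 mM; Compound: single dose 10 µM compound, 0.25% DMSO; Schedule: 4 h preincubation then 48 h treatment at 30 °C; Technique: OD615 measurement.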
Measles CPE: protection of cells from measles virus; Measles virus-infected cells, CPE protection, absorbance; protection (pct of control), % at 4 µM; 140,000 compounds, 1.5% hits; in the data active = protection mostly above about 24%, no sharp cut-off; inactive = mostly below about 26%
An asterisk follows results filed as active; · = no result given.

SMILES	BB579 growth dn	RAM inhibit	Yeast lifespan up	Measles CPE
CC(=O)c1c(C)oc2ccc(N(C(C)=O)S(=O)(=O)c3cccc([N+](=O)[O-])c3)cc12	·	4	·	·
CCC(C(=O)N1CCc2cc(OC)c(OC)cc2C1)c1ccccc1 (configuration not stated)	-65	1	-5	15
O=C1OCC(CO)(CO)N=C1NNc1ccccc1Cl	98*	-1	-19	14
O=C(N/N=C/c1sc2ccccc2c1O)c1ccccc1	10	2	1	2
O=[N+]([O-])c1ccc(N2CCN(C(=S)NCc3ccc(Cl)cc3)CC2)cc1	·	9.3*	·	·
Cc1ccc(N2C(=O)N(CC(=O)NCc3ccccc3Cl)C(=O)C2C)cc1 (configuration not stated)	·	0	·	·
Cc1cccc(CCNC(=O)CCc2nnc(CCc3ccccc3)o2)n1	·	0	·	·
O=C(Cc1ccccc1)Nc1nc2ccccc2s1	-29	2	·	52*
CN1C/C(=C/c2cccnc2)C(=O)/C(=C/c2cccnc2)C1	-14	0	51*	-1
O=C(CN1C(=O)COc2ccccc21)Nc1ccc2c(c1)OCCO2	-32	3	54*	11
Cc1ccc(NC(=S)c2nc3ccccc3s2)cc1	-42	6	-13	28
Cc1occc1C(=O)NNC(=O)Nc1ccc([N+](=O)[O-])cc1	·	0	·	·
O=C(CSc1nc(Cc2ccccc2)nc2ccccc12)c1ccc2c(c1)OCCO2	-39	5	-5	25
CCN(CC)S(=O)(=O)c1cccc(C(=O)Nc2cc(C)cc(C)c2)c1	-36	8.5*	-1	30
Cc1cccc(N2CCN(C(=S)c3ccc(-c4ccccc4[N+](=O)[O-])o3)CC2)c1	-65	11*	4	15
O=C(OCC(=O)N1CCN(C(=O)c2ccco2)CC1)C1=COCCO1	-32	2	-2	23*
COC(=O)c1ccncc1C(=O)Nc1ccc(F)cc1	·	1	·	·
COc1ccc(-n2c(COc3ccc(C)cc3)nnc2SCc2ccc(C#N)cc2)cc1	-71	9.6*	0	5
O=C1CSc2ccc(C(=O)Nc3cccc(S(=O)(=O)Nc4ccc(Br)cc4)c3)cc2N1	·	7	·	·
O=C(CSc1nc(-c2ccccc2)c(-c2ccccc2)[nH]1)N1CCN(S(=O)(=O)c2ccccc2)CC1	-17	2	-3	28*
COc1ccc(NS(=O)(=O)c2cc([N+](=O)[O-])ccc2N/N=C\c2c(C)[nH]c3ccccc23)cc1	-65	6	3	2
O=C1CCCN2N=C(SCC(=O)N3N=C(c4ccc(Br)cc4)CC3c3ccc(F)cc3)SC2=N1 (configuration not stated)	·	11*	·	·
O=C(C1CCN(S(=O)(=O)N2CCCCC2)CC1)N1CCCCC1	-30	1	5	4
COC(=O)c1cc(OC)c(OC)cc1NC(=S)Nc1cccc(C(C)=O)c1	-20	1	40*	22
Cc1nn(-c2ccccc2)c(Cl)c1/C=N/NC(=O)c1cccnc1	-45	1	-3	44*
SMILES	BB579 growth dn	RAM inhibit	Yeast lifespan up	Measles CPE
Cc1ccc(S(=O)(=O)N(Cc2ccccc2)c2ccccc2C(=O)NCc2ccco2)cc1	-54	9.0*	19	9
Oc1ccc(O)c(-c2cnns2)c1	-18	1	-5	6
O=C1c2cccc3cccc(c23)C(=O)N1c1cccnc1	49*	-1	-31	2
Cc1ccc2oc3nc(C)c(C(=O)Nc4cccc(C(F)(F)F)c4)cc3c(=O)c2c1	-30	7	-5	15
Cc1ccc2cc(CCNS(=O)(=O)c3ccc(F)cc3)c(=O)[nH]c2c1	4	2	-5	11
COC(=O)c1cc([N+](=O)[O-])c(-n2ccnc2)c([N+](=O)[O-])c1	-24	1	5	10
COc1ccc(Cl)cc1N1C(=O)/C(=C\c2sccc2C)N=C1SCC(=O)NC1CC1	-41	8.6*	-17	15
CCC(=O)Nc1ccc(C(=O)NNC(=O)COc2cc(C)ccc2C)cc1	-10	2	-1	4
Cc1cc[n+](CC(=O)Nc2cc(C(F)(F)F)ccc2Cl)cc1	-33	1	-11	21
O=C(N=Nc1ccc(NOC(=O)c2ccccc2Br)cc1)c1ccccc1O	·	11*	·	·
Cc1ccc2[nH]c3c(NCCN4CCOCC4)ncnc3c2c1	-39	2	9	9
Cc1cccc(NC(=O)C(CC(C)C)NC(=O)C2CCC(C)CC2)n1 (configuration not stated)	·	4	·	·
O=C(O)C(O)C(O)c1nc2ccccc2[nH]1 (configuration not stated)	·	2	·	·
O=C(/C=C/c1cccs1)Nc1cccc(NC(=O)/C=C/c2cccs2)n1	-48	2	-5	90*
Cc1ccc(NC(=O)ON=C2CCCC2)cc1	95*	0	-13	43*
COc1ccc(Cl)cc1C(=O)NNC(=O)CN1C(=O)C2CC=CCC2C1=O (configuration not stated)	·	3	·	·
Cc1cc(Cl)ccc1OCC(=O)OCC(=O)Nc1ccc(F)c([N+](=O)[O-])c1	-21	9.2*	-5	22
O=C(Cc1ccccc1)Nc1nc(-c2cccs2)cs1	-32	6	-12	62*
COc1ccccc1OCCCC(=O)Nc1ccc([N+](=O)[O-])cc1Br	·	4	·	·
Oc1ccc(N=Nc2cccc(Cl)c2)cc1C=Nc1ccc(N2CCOCC2)cc1	79*	0	-7	15
CCCn1nc(NC(=O)c2ccccn2)c2cc3cc(C)ccc3nc21	-29	9.2*	-5	4
Cc1ccc(-c2csc(NC(=O)c3cccc(S(=O)(=O)N4CCN(C)CC4)c3)n2)cc1	-22	2	-15	6
COc1ccccc1NC(=O)c1ccc(-c2ccc(Br)cc2)o1	-56	11*	-6	5
Cc1nc(N2CCOCC2)nc2c1CCC2	·	0	·	·
COc1cc2c(cc1OC)CN(C(=O)c1ccccc1C(=O)O)CC2	-19	3	-10	60*
O=C(c1ccco1)N1CCN(C(=O)C2CCCc3c2[nH]c2ccc(Cl)cc32)CC1 (configuration not stated)	-39	0	-6	82*
O=C(CSCc1ccc(Br)cc1)N1CCCC1	·	0	·	·
CC(NC(=O)c1ccc([N+](=O)[O-])cc1[N+](=O)[O-])c1ccc(-c2ccccc2)cc1 (configuration not stated)	-29	3	1	40*
CCOc1ccc(-c2nc(C#N)c(NCc3ccc4c(c3)OCO4)o2)cc1	-16	11*	-2	6
C/C(CC(=O)Nc1ccc2c(c1)OCCO2)=N\NC(=O)c1ccccn1	·	0	·	·
